ChEMBL document CHEMBL2390854, “Green synthesis of tetrahydropyrimidine analogues and evaluation of their antimicrobial activity” (2013)
In brackets after ≈: the same amount, converted by molar mass.

How the values were obtained:
[1] = test system: Escherichia coli; experiment: Antibacterial activity against Escherichia coli NCIM 2256 by broth dilution method; format: functional
In short: (§1)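 MIC by broth dilution following CLSI guidelines. Ciprofloxacin and ampicillin served as reference drugs.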

[2] = test system: Aspergillus niger; experiment: Antifungal activity against Aspergillus niger NCIM 1196 by agar dilution method; format: functional
In short: (§2)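 MIC determined by standard agar dilution per CLSI guidelines. Fluconazole and miconazole were reference drugs, and dimethyl sulfoxide was the solvent control.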

[3] = test system: Escherichia coli; experiment: Antibacterial activity against Escherichia coli NCIM 2256 by broth dilution method
[4] = test system: Staphylococcus aureus; experiment: Antibacterial activity against Staphylococcus aureus NCIM 2901 by broth dilution method; format: functional; in short: as §1
[5] = test system: Candida albicans; experiment: Antifungal activity against Candida albicans NCIM 3471 by agar dilution method; format: functional; in short: as §2
[6] = test system: Aspergillus flavus; experiment: Antifungal activity against Aspergillus flavus NCIM 539 by agar dilution method; format: functional; in short: as §2
[7] = test system: Bacillus subtilis; experiment: Antibacterial activity against Bacillus subtilis NCIM 2063 by broth dilution method; format: functional; in short: as §1

Row | Compound | MIC [1] | MIC [2] | MIC [3] | MIC [4] | MIC [5] | MIC [6] | MIC [7]
1 | COC(=O)C1=C(C(=O)OC)N(c2ccc(O)cc2)CN(c2ccc(O)cc2)C1 | 80 µg/mL (≈ 208 µM) | 50 µg/mL (≈ 130 µM) | 80 µg/mL (≈ 208 µM) | 90 µg/mL (≈ 234 µM) | 75 µg/mL (≈ 195 µM) | 50 µg/mL (≈ 130 µM) | 
2 | CCOC(=O)C1=C(C(=O)OCC)N(c2ccccc2)CN(c2ccccc2)C1 | 15 µg/mL (≈ 39.4 µM) | 25 µg/mL (≈ 65.7 µM) |  | 60 µg/mL (≈ 158 µM) | 50 µg/mL (≈ 131 µM) | 25 µg/mL (≈ 65.7 µM) | 25 µg/mL (≈ 65.7 µM)
3 | CCOC(=O)C1=C(C(=O)OCC)N(c2nc3ccc(OC)cc3s2)CN(c2nc3ccc(OC)cc3s2)C1 | 15 µg/mL (≈ 27 µM) | 12.5 µg/mL (≈ 22.5 µM) |  | 100 µg/mL (≈ 180 µM) | 25 µg/mL (≈ 45.1 µM) | 12.5 µg/mL (≈ 22.5 µM) | 20 µg/mL (≈ 36.1 µM)
4 | O=C(O)c1cn(C2CC2)c2cc(N3CCNCC3)c(F)cc2c1=O [CIPROFLOXACIN] | 15 µg/mL (≈ 45.3 µM) |  |  |  |  |  | 25 µg/mL (≈ 75.4 µM)
5 | COC(=O)C1=C(C(=O)OC)N(c2nc3ccc(OC)cc3s2)CN(c2nc3ccc(OC)cc3s2)C1 | 40 µg/mL (≈ 76 µM) | 12.5 µg/mL (≈ 23.7 µM) |  | 100 µg/mL (≈ 190 µM) | 25 µg/mL (≈ 47.5 µM) | 12.5 µg/mL (≈ 23.7 µM) | 25 µg/mL (≈ 47.5 µM)
6 | Clc1ccc(COC(Cn2ccnc2)c2ccc(Cl)cc2Cl)c(Cl)c1 (stereo not drawn) [MICONAZOLE] |  | 12.5 µg/mL (≈ 30 µM) |  |  | 12.5 µg/mL (≈ 30 µM) | 12.5 µg/mL (≈ 30 µM) | 
7 | COC(=O)C1=C(C(=O)OC)N(c2ccccn2)CN(c2ccccn2)C1 | 60 µg/mL (≈ 169 µM) | 25 µg/mL (≈ 70.5 µM) |  | 80 µg/mL (≈ 226 µM) | 25 µg/mL (≈ 70.5 µM) | 12.5 µg/mL (≈ 35.3 µM) | 40 µg/mL (≈ 113 µM)
8 | CCOC(=O)C1=C(C(=O)OCC)N(c2ccccn2)CN(c2ccccn2)C1 | 60 µg/mL (≈ 157 µM) | 25 µg/mL (≈ 65.4 µM) |  | 100 µg/mL (≈ 261 µM) | 25 µg/mL (≈ 65.4 µM) | 12.5 µg/mL (≈ 32.7 µM) | 20 µg/mL (≈ 52.3 µM)
9 | OC(Cn1cncn1)(Cn1cncn1)c1ccc(F)cc1F [FLUCONAZOLE] |  | 25 µg/mL (≈ 81.6 µM) |  |  | 40 µg/mL (≈ 131 µM) | 25 µg/mL (≈ 81.6 µM) | 
10 | CC1(C)S[C@@H]2[C@H](NC(=O)[C@H](N)c3ccccc3)C(=O)N2[C@H]1C(=O)O [AMPICILLIN] | 50 µg/mL (≈ 143 µM) |  | 50 µg/mL (≈ 143 µM) | 50 µg/mL (≈ 143 µM) |  |  | 
11 | COC(=O)C1=C(C(=O)OC)N(c2ccc(Cl)cc2)CN(c2ccc(Cl)cc2)C1 | 60 µg/mL (≈ 142 µM) | 25 µg/mL (≈ 59.3 µM) |  | 100 µg/mL (≈ 237 µM) | 25 µg/mL (≈ 59.3 µM) | 25 µg/mL (≈ 59.3 µM) | 40 µg/mL (≈ 94.9 µM)
12 | CCOC(=O)C1=C(C(=O)OCC)N(c2ccc(Cl)cc2)CN(c2ccc(Cl)cc2)C1 | 15 µg/mL (≈ 33.4 µM) | 25 µg/mL (≈ 55.6 µM) |  | 80 µg/mL (≈ 178 µM) | 25 µg/mL (≈ 55.6 µM) | 25 µg/mL (≈ 55.6 µM) | 25 µg/mL (≈ 55.6 µM)
13 | COC(=O)C1=C(C(=O)OC)N(c2cccc([N+](=O)[O-])c2)CN(c2cccc([N+](=O)[O-])c2)C1 | 80 µg/mL (≈ 181 µM) | 100 µg/mL (≈ 226 µM) |  | 80 µg/mL (≈ 181 µM) | 100 µg/mL (≈ 226 µM) | 100 µg/mL (≈ 226 µM) | 100 µg/mL (≈ 226 µM)
14 | COC(=O)C1=C(C(=O)OC)N(c2ccccc2)CN(c2ccccc2)C1 | 60 µg/mL (≈ 170 µM) | 25 µg/mL (≈ 70.9 µM) |  | 90 µg/mL (≈ 255 µM) | 50 µg/mL (≈ 142 µM) | 25 µg/mL (≈ 70.9 µM) | 30 µg/mL (≈ 85.1 µM)
15 | CCOC(=O)C1=C(C(=O)OCC)N(c2ccc(O)cc2)CN(c2ccc(O)cc2)C1 | 50 µg/mL (≈ 121 µM) | 50 µg/mL (≈ 121 µM) |  | 100 µg/mL (≈ 242 µM) | 75 µg/mL (≈ 182 µM) | 50 µg/mL (≈ 121 µM) | 40 µg/mL (≈ 97 µM)
16 | CCOC(=O)C1=C(C(=O)OCC)N(c2cccc([N+](=O)[O-])c2)CN(c2cccc([N+](=O)[O-])c2)C1 | 100 µg/mL (≈ 213 µM) | 100 µg/mL (≈ 213 µM) |  | 100 µg/mL (≈ 213 µM) | 100 µg/mL (≈ 213 µM) | 100 µg/mL (≈ 213 µM) | 60 µg/mL (≈ 128 µM)
